Assay results reported in ChEMBL document CHEMBL1124458, “Electrophilic derivatives of purines as irreversible inhibitors of A1 adenosine receptors” (J Med Chem, 1989).
Values belong to the compound of their own block, whether it stands above or below them.

How the values were obtained:
Adenosine receptor A1 [1] = molecular target: T1, Adenosine receptor A1 (Rattus norvegicus, UniProt P25099); assay: Affinity for adenosine A1 receptor using [3H]N6-(phenylisopropyl)adenosine (R)-[3H]-PIA as a radioligand in rat brain.; assay type: tissue-based
T1 sequence (P25099 whole entry): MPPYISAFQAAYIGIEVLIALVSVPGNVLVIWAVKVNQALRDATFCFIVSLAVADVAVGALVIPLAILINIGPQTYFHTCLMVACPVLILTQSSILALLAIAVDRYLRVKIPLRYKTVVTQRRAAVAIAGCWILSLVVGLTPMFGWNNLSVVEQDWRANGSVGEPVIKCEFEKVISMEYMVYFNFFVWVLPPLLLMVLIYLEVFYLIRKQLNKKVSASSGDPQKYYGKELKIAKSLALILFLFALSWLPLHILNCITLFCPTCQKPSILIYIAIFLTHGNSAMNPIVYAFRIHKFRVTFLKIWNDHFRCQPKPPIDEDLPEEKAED

[2] = molecular target: T2, Adenosine receptor A1 (Rattus norvegicus) (UniProt P25099); assay: Inhibition of [125I]-APNEA binding to adenosine A1 receptor of rat brain at 50 nM
T2 sequence (whole entry): T1 sequence (P25099 whole entry)
Method in brief: (§1)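 Adenosine deaminase-treated rat cerebral cortex membranes were exposed to the ligand for 45 min at 37 °C. They were washed three times, held in buffer with 10⁻⁴ M IBMX for 18 h at 25 °C, washed and re-treated with deaminase. Residual sites were measured by 125I-APNEA saturation (0.1–2.5 nM) against untreated membranes carried through the same procedure.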

Adenosine receptor A1 [3] = molecular target: T3, Adenosine receptor A1 (Bos taurus, UniProt P28190); assay: Affinity for Adenosine A1 receptor using [N6-[(3-[125I]-iodo-4-aminophenyl)ethyl]adenosine in calf brain; assay type: tissue-based
T3 sequence (P28190 whole entry): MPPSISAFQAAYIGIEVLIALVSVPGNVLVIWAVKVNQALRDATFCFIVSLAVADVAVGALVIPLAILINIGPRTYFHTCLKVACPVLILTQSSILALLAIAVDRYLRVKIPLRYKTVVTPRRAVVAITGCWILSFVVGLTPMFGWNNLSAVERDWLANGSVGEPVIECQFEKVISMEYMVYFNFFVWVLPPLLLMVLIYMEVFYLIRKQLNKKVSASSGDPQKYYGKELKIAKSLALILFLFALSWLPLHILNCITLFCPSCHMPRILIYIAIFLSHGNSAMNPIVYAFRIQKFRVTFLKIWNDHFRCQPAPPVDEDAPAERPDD
Method in brief: (§2)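 Bovine cerebral cortex membranes were pretreated with adenosine deaminase (0.5 unit/mL, 20 min, 37 °C). Membranes (40 µg) were incubated with 125I-APNEA and competitor for 1 h at 37 °C. Separation was by dilution in cold Tris-HCl/MgCl2/EDTA buffer, pH 8.26, with 0.02% Chaps, then glass-filter filtration and gamma counting. Nonspecific binding was defined with 10⁻⁵ M (R)-PIA.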

[4] = molecular target: T2, Adenosine receptor A1 (Rattus norvegicus); details: 50 nM
Adenosine A2 receptor [5] = molecular target: T4, Adenosine A2 receptor (Rattus norvegicus, UniProt P29276+P30543); assay: Inhibition of [3H]N-ethyladenosine-5'-uronamide binding to Adenosine A2 receptor of rat striatal membrane
[6] = molecular target: Adenosine receptors; A1 & A2 (Rattus norvegicus) (UniProt P29276+P25099+P30543); assay: Relative affinities for Adenosine A2 and Adenosine A1 receptors; assay type: protein assay
[7] = molecular target: T2, Adenosine receptor A1 (Rattus norvegicus); assay: Percentage inhibition of [125I]APNEA binding to adenosine A1 receptor from rat brain after 45 min incubation at 500 nM; method in brief: as §1
[8] = molecular target: T2, Adenosine receptor A1 (Rattus norvegicus); details: 5 nM
[9] = molecular target: T2, Adenosine receptor A1 (Rattus norvegicus); details: 5 nM; remark: listed apart in the source
Adenosine receptor A1 [10] = molecular target: T3, Adenosine receptor A1; assay: Affinity for Adenosine A1 receptor using [125I]APNEA in calf brain.; method in brief: as §2
[11] = molecular target: T2, Adenosine receptor A1 (Rattus norvegicus); assay: Percentage inhibition of [125I]-APNEA binding to Adenosine A1 receptor from rat brain after 45 min incubation at 50 nM
Method in brief: (§3)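 Rat cerebral cortex membranes pretreated with adenosine deaminase (0.5 unit/mL, 20 min, 37 °C). Incubated with ligand at the stated concentration for 45 min at 37 °C, then washed three times in Tris/MgCl2/EDTA buffer pH 8.26 with 0.02% Chaps. Then 10⁻⁴ M IBMX for 18 h at 25 °C, washed twice and deaminase-treated again. Untreated membranes went through every step as controls.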

Adenosine receptor A1 [12] = molecular target: T1, Adenosine receptor A1; assay: Affinity for adenosine A1 receptor using [3H]-N6 -(phenylisopropyl)-adenosine (R)-[3H]-PIA in rat brain.; assay type: tissue-based
Method in brief: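 Rat cerebral cortex membranes were incubated with 1 nM (R)-[3H]PIA and a range of competitor concentrations. Each point was run in triplicate, in at least three separate experiments.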

[13] = molecular target: T2, Adenosine receptor A1 (Rattus norvegicus); assay: Percentage inhibition of [125I]APNEA binding to adenosine A1 receptor from rat brain after 45 min incubation at 1 nM
Method in brief: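 Rat cerebral cortex membranes, pretreated with adenosine deaminase (0.5 unit/mL, 20 min, 37 °C), incubated with ligand 45 min at 37 °C. Washed three times in Tris/MgCl2/EDTA buffer pH 8.26 with 0.02% Chaps, then 10⁻⁴ M IBMX 18 h at 25 °C to strip reversible ligand. Washed, deaminase-treated again, then 125I-APNEA saturation binding (0.1–2.5 nM; nonspecific 10⁻⁵ M R-PIA). Inhibition is relative to untreated membranes carried through the same steps.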

[14] = molecular target: T2, Adenosine receptor A1 (Rattus norvegicus); assay: Percentage inhibition of [125I]APNEA binding to Adenosine A1 receptor from rat brain after 45 min incubation at 10 nM; method in brief: as §3
[15] = molecular target: T2, Adenosine receptor A1 (Rattus norvegicus); assay: Percentage inhibition of [125I]APNEA binding to adenosine A1 receptor from rat brain after 45 min incubation at 10 nM; method in brief: as §3
Adenosine A2 receptor [16] = molecular target: T4, Adenosine A2 receptor; assay: Inhibitory affinity for Adenosine A2 receptor using [3H]N-ethyladenosine-5'-uronamide; assay type: protein assay

- Ki (Adenosine receptor A1 [1]): 8.71 nM
Compound: O=C(Cc1ccc(NC(=O)Cc2ccc(Nc3ncnc4c3ncn4C3O[C@H](CO)[C@@H](O)[C@H]3O)cc2)cc1)NCC/N=C(\S)Nc1ccc(F)cc1 (stereo partly drawn)

- inhibition [2]: 16%
Compound: CCCn1c(=O)c2nc(-c3ccc(OCC(=O)NCCNC(=O)CBr)cc3)[nH]c2n(CCC)c1=O

- Ki (Adenosine receptor A1 [3]): 23 nM
Compound: CCCn1c(=O)c2[nH]c(-c3ccc(OCC(=O)NCCNC(=O)CCCCCCC(=O)ON4C(=O)CCC4=O)cc3)nc2n(CCC)c1=O

- Ki (Adenosine receptor A1 [3]): 0.3 nM
Compound: CCCn1c(=O)c2[nH]c(-c3ccc(OCC(=O)NCCN)cc3)nc2n(CCC)c1=O [XANTHINE AMINE CONGENER]

Compound: CCCn1c(=O)c2nc(-c3ccc(OCC(=O)NCCNC(=O)Cc4ccc(N/C(S)=N/c5ccc(N=C=S)cc5)cc4)cc3)[nH]c2n(CCC)c1=O
- inhibition [4]: 20%
- Ki (Adenosine A2 receptor [5]): 655 nM
- Ratio [6]: 26.2

- inhibition [7]: 0%
Compound: CCCn1c(=O)c2nc(-c3ccc(OCC(=O)NCCNC(=O)CCC(=O)ON4C(=O)CCC4=O)cc3)[nH]c2n(CCC)c1=O

- inhibition [2]: 15%
- Ki (Adenosine receptor A1 [1]): 37.8 nM
Compound: CCCn1c(=O)c2nc(-c3ccc(OCC(=O)NCCNC(=O)CCCN4C(=O)C=CC4=O)cc3)[nH]c2n(CCC)c1=O

- Ki (Adenosine receptor A1 [1]): 6.75 nM
Compound: O=C(Cc1ccc(NC(=O)Cc2ccc(Nc3ncnc4c3ncn4C3O[C@H](CO)[C@@H](O)[C@H]3O)cc2)cc1)NCCNC(=S)Nc1ccccc1F (stereo partly drawn)

Compound: CCCn1c(=O)c2nc(-c3ccc(OCC(=O)NCCN=C(S)Nc4cccc(N=C=S)c4)cc3)[nH]c2n(CCC)c1=O
- inhibition [8]: 49%
- Ki (Adenosine A2 receptor [5]): 343 nM
- inhibition [7]: 94%
- Ratio [6]: 144
- inhibition [9]: 67%

- Ki (Adenosine receptor A1 [10]): 10.1 nM
Compound: CCCn1c(=O)c2[nH]c(-c3ccc(OCC(=O)NCCNC(=O)c4ccc(CBr)cc4)cc3)nc2n(CCC)c1=O

- inhibition [7]: 0%
- Ki (Adenosine receptor A1 [10]): 6.2 nM
Compound: CCCn1c(=O)c2nc(-c3ccc(OCC(=O)NCCNC(=O)CCCCC(C)=O)cc3)[nH]c2n(CCC)c1=O

Compound: CCCn1c(=O)c2nc(-c3ccc(OCC(=O)NCCN=C(S)Nc4ccc(N=C=S)cc4)cc3)[nH]c2n(CCC)c1=O
- inhibition [11]: 63%
- Ki (Adenosine A2 receptor [5]): 321 nM
- inhibition [7]: 73%
- Ratio [6]: 48.6
- inhibition [2]: 29%

Compound: O=C(Cc1ccc(NC(=O)Cc2ccc(Nc3ncnc4c3ncn4C3O[C@H](CO)[C@@H](O)[C@H]3O)cc2)cc1)NCCNC(=S)Nc1cccc(N=C=S)c1 (stereo partly drawn)
- Ki (Adenosine receptor A1 [1]): 0.867 nM

- Ki (Adenosine receptor A1 [1]): 1.19 nM
Compound: O=C(Cc1ccc(NC(=O)Cc2ccc(Nc3ncnc4c3ncn4C3O[C@H](CO)[C@@H](O)[C@H]3O)cc2)cc1)NCCNC(=S)Nc1ccc(Br)cc1 (stereo partly drawn)

- Ki (Adenosine receptor A1 [12]): 23.2 nM
Compound: CCCn1c(=O)c2[nH]c(-c3ccc(OCC(=O)NCCNC(=O)CNC(=O)CCCN4C(=O)C=CC4=O)cc3)nc2n(CCC)c1=O

- inhibition [2]: 10%
Compound: CCCn1c(=O)c2nc(-c3ccc(OCC(=O)ON4C(=O)CCC4=O)cc3)[nH]c2n(CCC)c1=O

Compound: O=C(Cc1ccc(NC(=O)Cc2ccc(Nc3ncnc4c3ncn4C3O[C@H](CO)[C@@H](O)[C@H]3O)cc2)cc1)NCC/N=C(\S)Nc1ccc(N=C=S)cc1 (stereo partly drawn)
- inhibition [13]: 39%
- Ki (Adenosine A2 receptor [5]): 191 nM
- inhibition [14]: > 80%
- inhibition [15]: > 80%

- Ki (Adenosine receptor A1 [12]): 1.64 nM
Compound: O=C(Cc1ccc(NC(=O)Cc2ccc(Nc3ncnc4c3ncn4C3O[C@H](CO)[C@@H](O)[C@H]3O)cc2)cc1)NCC/N=C(\S)Nc1c(F)c(F)c(F)c(F)c1F (stereo partly drawn)

- Ki (Adenosine A2 receptor [16]): 202 nM
- Ratio [6]: 76
- inhibition [2]: 38%
- Ki (Adenosine receptor A1 [1]): 8.3 nM
Compound: O=C(CBr)NCCNC(=O)Cc1ccc(NC(=O)Cc2ccc(Nc3ncnc4c3ncn4C3O[C@H](CO)[C@@H](O)[C@H]3O)cc2)cc1 (stereo partly drawn)

- Ki (Adenosine receptor A1 [12]): 8.52 nM
Compound: COc1ccc(NC(=S)NCCNC(=O)Cc2ccc(NC(=O)Cc3ccc(Nc4ncnc5c4ncn5C4O[C@H](CO)[C@@H](O)[C@H]4O)cc3)cc2)cc1 (stereo partly drawn)
